{"source": "ChEMBL document CHEMBL2163306", "about": "“Synthesis of new chiral xanthone derivatives acting as nerve conduction blockers in the rat sciatic nerve” (Eur J Med Chem, 2012)", "key": {"[1]": {"test_system": "Erythrocyte", "test": "Antihemolytic activity against hypotonic hemolysis in Wistar rat erythrocytes at 0.1 to 30 uM after 10 mins", "format": "functional, cell-based", "method_in_brief": "(§1)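 Blood was taken by puncture from urethane-anaesthetized (1.2 g/kg) Wistar rats and heparinised. After centrifugation, plasma and leukocyte layer were removed and cells were resuspended in 154 mM NaCl/10 mM phosphate buffer pH 7.0. The suspension was added to drug dilutions in hypotonic NaCl/phosphate buffer pH 7.0 (NaCl 63–67 mM for 50% haemolysis) and held 10 min at room temperature. It was then spun, and supernatant haemoglobin was read at 540 nm. Run in duplicate; expressed as relative haemolysis.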"}, "[2]": {"test": "Antihemolytic activity against hypotonic hemolysis in Wistar rat erythrocytes at 100 uM after 10 mins relative to control", "format": "functional, Erythrocyte", "method_in_brief": "as §1"}, "[3]": {"test": "Toxicity in isolated Wistar rat sciatic nerve assessed as axonal damage by LDH assay", "format": "tissue-based", "settings": "ex_vivo", "method_in_brief": "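Neuronal damage in isolated Wistar rat sciatic nerve bundles was gauged from LDH activity leaked into the incubation medium over time, following the Bergmeyer method.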"}, "[4]": {"test_system": "Sciatic nerve", "test": "Inhibition of amplitude of compound action potential in isolated Wistar rat sciatic nerve after 15 mins by electrophysiology assay", "format": "functional, tissue-based", "method_in_brief": "(§2)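 Sciatic nerve bundles 3–4 cm long came from adult Wistar rats (200–400 g). Drugs in Tyrode's solution were applied cumulatively (0.100–3.00 µM) at 1 mL/min flow, with at least 15 min contact each. Blockade was taken as percentage decrement in compound action potential amplitude versus control. Solvent was at most 0.05% v/v.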"}, "[5]": {"test_system": "Erythrocyte", "test": "Antihemolytic activity against hypotonic hemolysis in Wistar rat erythrocytes at 0.3 to 1 uM after 10 mins", "format": "functional, cell-based", "method_in_brief": "as §1"}, "[6]": {"test_system": "Sciatic nerve", "test": "Inhibition of amplitude of compound action potential in isolated Wistar rat sciatic nerve at 0.1 to 3 uM after 15 mins by electrophysiology assay", "format": "functional, tissue-based", "method_in_brief": "as §2"}, "[7]": {"test_system": "Erythrocyte", "test": "Antihemolytic activity against hypotonic hemolysis in Wistar rat erythrocytes after 10 mins", "format": "functional, cell-based", "method_in_brief": "as §1"}, "[8]": {"test_system": "Erythrocyte", "test": "Antihemolytic activity against hypotonic hemolysis in Wistar rat erythrocytes at 100 uM after 10 mins relative to sucrase", "format": "functional, cell-based", "method_in_brief": "as §1"}, "[9]": {"test_system": "Erythrocyte", "test": "Antihemolytic activity against hypotonic hemolysis in Wistar rat erythrocytes at 0.1 to 1 uM after 10 mins", "format": "functional, cell-based", "method_in_brief": "as §1"}, "[10]": {"test_system": "Erythrocyte", "test": "Antihemolytic activity against hypotonic hemolysis in Wistar rat erythrocytes at 0.1 to 100 uM after 10 mins", "format": "functional, cell-based", "method_in_brief": "as §1"}}, "note": "Activity calls are given as the source filed them. No cut-off for these calls is given here."}
{"smiles": "O=c1c2ccccc2oc2ccccc12", "note": "[XANTHONE]", "values": [{"measurement": "Activity", "setting": "[1]", "result": "inactive"}, {"measurement": "Ratio", "setting": "[2]", "result": 0.686}]}
{"smiles": "COc1ccc2c(=O)c3cc(C(=O)N[C@@H](C)c4ccc(C)cc4)ccc3oc2c1", "values": [{"measurement": "Activity", "setting": "[3]", "result": "Non-toxic"}, {"measurement": "inhibition", "setting": "[4]", "result": "Dose-dependent effect"}, {"measurement": "Activity", "setting": "[5]", "result": "Active"}, {"measurement": "Ratio", "setting": "[2]", "result": 0.967}]}
{"smiles": "CCCCOc1cc(C(=O)NCCN(CC)CC)c2ccccc2n1", "note": "[DIBUCAINE]", "values": [{"measurement": "inhibition", "setting": "[6]", "result": "Active"}, {"measurement": "Activity", "setting": "[7]", "result": "Dose-dependent effect"}, {"measurement": "Ratio", "setting": "[2]", "result": 0.421}]}
{"smiles": "COc1ccc2c(=O)c3cc(C(=O)N[C@H](CO)CC(C)C)ccc3oc2c1", "values": [{"measurement": "Activity", "setting": "[3]", "result": "Non-toxic"}, {"measurement": "inhibition", "setting": "[4]", "result": "Dose-dependent effect"}, {"measurement": "Activity", "setting": "[5]", "result": "Active"}]}
{"smiles": "COc1ccc2c(=O)c3cc(C(=O)N[C@H](CO)C(C)C)ccc3oc2c1", "values": [{"measurement": "Activity", "setting": "[8]", "result": "Active"}, {"measurement": "Activity", "setting": "[3]", "result": "Non-toxic"}, {"measurement": "inhibition", "setting": "[4]", "result": "Dose-dependent effect"}, {"measurement": "Activity", "setting": "[9]", "result": "Active"}]}
{"smiles": "OC[C@H]1O[C@@](CO)(O[C@H]2O[C@H](CO)[C@@H](O)[C@H](O)[C@H]2O)[C@@H](O)[C@@H]1O", "values": [{"measurement": "inhibition", "setting": "[6]", "result": "inactive"}, {"measurement": "Activity", "setting": "[10]", "result": "Active"}]}
